Test results: ChEMBL document CHEMBL1147951, “Synthesis and antimicrobial activity of symmetrical two-tailed dendritic tricarboxylato amphiphiles” (2007)
Converted amounts (≈) assume the structure as drawn.

Legend:
Format in all cases: functional
Klebsiella pneumoniae = assay: Antimicrobial activity against Klebsiella pneumoniae by broth microdilution assay
Method in brief: (§1)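 Strains were E. coli strain C (ATCC 13706) and K. pneumoniae ATCC 4352, grown from a single colony in 1/10-strength BHI broth + 0.2% sucrose and adjusted with buffered saline gelatin to McFarland No. 1. Twofold dilution series of compound in triethanolamine/water used doubled medium and inoculum volumes. Plates were incubated at 37 °C and turbidity was scored visually on day 7. MIC, run in triplicate, was the lowest concentration giving a prominent visible turbidity decrease.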

Staphylococcus aureus [1] = assay: Antimicrobial activity against Staphylococcus aureus by broth microdilution assay
Method in brief: (§2)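 Twofold dilution series of amphiphile (dissolved in aqueous triethanolamine, pH 8–9) in 1/10-strength Brain Heart Infusion Broth with 0.2% sucrose. Inoculum from a single-colony broth culture, diluted with buffered saline gelatin to No. 1 McFarland turbidity. Incubated at 30 °C; turbidity scored visually on day 4. MIC = lowest concentration giving a prominent visible decrease in turbidity; triplicate.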

[2] = tested on: Lactiplantibacillus plantarum; assay: Antimicrobial activity against Lactobacillus plantarum by broth microdilution assay
Method in brief: (§3)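 Strains were L. plantarum ATCC 14917, precultured in TSB, and M. smegmatis ATCC 607, precultured in Middlebrook 7H9. Inocula were diluted with buffered saline gelatin to McFarland No. 1. Twofold dilutions of compound in aqueous triethanolamine were made in 1/10-strength BHI broth + 0.2% sucrose and mixed with an equal volume of inoculum. Plates were incubated at 30 °C and scored visually for turbidity on day 4. MIC was determined in triplicate.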

Saccharomyces cerevisiae = assay: Antimicrobial activity against Saccharomyces cerevisiae by broth microdilution assay
Method in brief: (§4)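 Compounds were dissolved in aqueous triethanolamine (stock pH 8–9) and serially diluted twofold in 1/10-strength BHI broth + 0.2% sucrose. Inocula were adjusted with buffered saline gelatin to McFarland No. 1; for A. niger, spores were scraped from PDA. Plates were incubated at 30 °C and turbidity was scored visually on day 4. MIC, run in triplicate, was the lowest concentration giving a prominent visible decrease in turbidity.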

Cryptococcus neoformans = assay: Antimicrobial activity against Cryptococcus neoformans by broth microdilution assay; method in brief: as §4
[3] = tested on: Mycolicibacterium smegmatis; assay: Antimicrobial activity against Mycobacterium smegmatis by broth microdilution assay; method in brief: as §3
Micrococcus luteus = assay: Antimicrobial activity against Micrococcus luteus by broth microdilution assay; method in brief: as §4
Aspergillus niger = assay: Antimicrobial activity against Aspergillus niger by broth microdilution assay; method in brief: as §4
Escherichia coli = assay: Antimicrobial activity against Escherichia coli by broth microdilution assay; method in brief: as §1
Candida albicans = assay: Antimicrobial activity against Candida albicans by broth microdilution assay; method in brief: as §4
Staphylococcus aureus [4] = assay: Antimicrobial activity against methicillin-resistant Staphylococcus aureus by broth microdilution assay; method in brief: as §2

Compound	MIC (Klebsiella pneumoniae)	MIC (Staphylococcus aureus [1])	MIC [2]	MIC (Saccharomyces cerevisiae)	MIC (Cryptococcus neoformans)	MIC [3]	MIC (Micrococcus luteus)	MIC (Aspergillus niger)	MIC (Escherichia coli)	MIC (Candida albicans)	MIC (Staphylococcus aureus [4])
CCCCCCCCCCCCCCNC(=O)NC(CCC(=O)O)(CCC(=O)O)CCC(=O)O	290 µM (≈ 141 µg/mL)	6400 µM (≈ 3110 µg/mL)	6400 µM (≈ 3110 µg/mL)	580 µM (≈ 282 µg/mL)	1600 µM (≈ 779 µg/mL)	580 µM (≈ 282 µg/mL)	> 13000 µM	6400 µM (≈ 3110 µg/mL)	290 µM (≈ 141 µg/mL)	1600 µM (≈ 779 µg/mL)	6400 µM (≈ 3110 µg/mL)
CCCCCCCCCCC(CCCCCCCCCC)NC(=O)NC(CCC(=O)O)(CCC(=O)O)CCC(=O)O	> 11000 µM	–	5300 µM (≈ 3100 µg/mL)	2700 µM (≈ 1580 µg/mL)	15 µM (≈ 8.77 µg/mL)	330 µM (≈ 193 µg/mL)	> 11000 µM	11000 µM (≈ 6430 µg/mL)	2700 µM (≈ 1580 µg/mL)	> 11000 µM	–
CCCCCCCCCCCN(CCCCCCCCCCC)C(=O)NC(CCC(=O)O)(CCC(=O)O)CCC(=O)O	> 950 µM	> 10000 µM	10000 µM (≈ 5990 µg/mL)	5200 µM (≈ 3110 µg/mL)	> 950 µM	650 µM (≈ 389 µg/mL)	10000 µM (≈ 5990 µg/mL)	10000 µM (≈ 5990 µg/mL)	2600 µM (≈ 1560 µg/mL)	> 10000 µM	10000 µM (≈ 5990 µg/mL)
CCCCCCCCCCCCCCCCCCNC(=O)NC(CCC(=O)O)(CCC(=O)O)CCC(=O)O	260 µM (≈ 141 µg/mL)	1400 µM (≈ 760 µg/mL)	1400 µM (≈ 760 µg/mL)	130 µM (≈ 70.6 µg/mL)	90 µM (≈ 48.8 µg/mL)	33 µM (≈ 17.9 µg/mL)	> 12000 µM	1400 µM (≈ 760 µg/mL)	130 µM (≈ 70.6 µg/mL)	1400 µM (≈ 760 µg/mL)	720 µM (≈ 391 µg/mL)
CCCCCCCCC(CCCCCCCC)NC(=O)NC(CCC(=O)O)(CCC(=O)O)CCC(=O)O	> 12000 µM	–	5900 µM (≈ 3120 µg/mL)	3000 µM (≈ 1590 µg/mL)	270 µM (≈ 143 µg/mL)	1500 µM (≈ 793 µg/mL)	> 12000 µM	5900 µM (≈ 3120 µg/mL)	1500 µM (≈ 793 µg/mL)	740 µM (≈ 391 µg/mL)	–
CCCCCCCCCCCCCCCCNC(=O)NC(CCC(=O)O)(CCC(=O)O)CCC(=O)O	280 µM (≈ 144 µg/mL)	760 µM (≈ 391 µg/mL)	6100 µM (≈ 3140 µg/mL)	550 µM (≈ 283 µg/mL)	47 µM (≈ 24.2 µg/mL)	140 µM (≈ 72.1 µg/mL)	> 12000 µM	3000 µM (≈ 1540 µg/mL)	140 µM (≈ 72.1 µg/mL)	47 µM (≈ 24.2 µg/mL)	6100 µM (≈ 3140 µg/mL)
CCCCCCCCCCCCC(CCCCCCCCCCCC)NC(=O)NC(CCC(=O)O)(CCC(=O)O)CCC(=O)O	> 9800 µM	> 9800 µM	9800 µM (≈ 6280 µg/mL)	610 µM (≈ 391 µg/mL)	6.9 µM (≈ 4.42 µg/mL)	1200 µM (≈ 769 µg/mL)	> 9800 µM	9800 µM (≈ 6280 µg/mL)	2400 µM (≈ 1540 µg/mL)	> 9800 µM	–
CCCCCCCCCCCC(CCCCCCCCCCC)NC(=O)NC(CCC(=O)O)(CCC(=O)O)CCC(=O)O	> 10000 µM	> 10000 µM	10000 µM (≈ 6130 µg/mL)	1300 µM (≈ 797 µg/mL)	7.2 µM (≈ 4.41 µg/mL)	640 µM (≈ 392 µg/mL)	> 10000 µM	10000 µM (≈ 6130 µg/mL)	2500 µM (≈ 1530 µg/mL)	> 10000 µM	–
CCCCCCCCCN(CCCCCCCCC)C(=O)NC(CCC(=O)O)(CCC(=O)O)CCC(=O)O	> 1000 µM	> 12000 µM	12000 µM (≈ 6510 µg/mL)	720 µM (≈ 391 µg/mL)	260 µM (≈ 141 µg/mL)	1400 µM (≈ 760 µg/mL)	12000 µM (≈ 6510 µg/mL)	5800 µM (≈ 3150 µg/mL)	1400 µM (≈ 760 µg/mL)	> 12000 µM	12000 µM (≈ 6510 µg/mL)
CCCCCCCC(CCCCCCC)NC(=O)NC(CCC(=O)O)(CCC(=O)O)CCC(=O)O	> 12000 µM	–	6200 µM (≈ 3100 µg/mL)	6200 µM (≈ 3100 µg/mL)	1100 µM (≈ 551 µg/mL)	3100 µM (≈ 1550 µg/mL)	> 12000 µM	6200 µM (≈ 3100 µg/mL)	3100 µM (≈ 1550 µg/mL)	3100 µM (≈ 1550 µg/mL)	–
CCCCCCCCCC(CCCCCCCCC)NC(=O)NC(CCC(=O)O)(CCC(=O)O)CCC(=O)O	> 11000 µM	–	5600 µM (≈ 3120 µg/mL)	2800 µM (≈ 1560 µg/mL)	64 µM (≈ 35.6 µg/mL)	350 µM (≈ 195 µg/mL)	> 11000 µM	2800 µM (≈ 1560 µg/mL)	350 µM (≈ 195 µg/mL)	> 11000 µM	–
CCCCCCCCCCCCCCCCCCCCNC(=O)NC(CCC(=O)O)(CCC(=O)O)CCC(=O)O	250 µM (≈ 143 µg/mL)	1400 µM (≈ 799 µg/mL)	1400 µM (≈ 799 µg/mL)	120 µM (≈ 68.5 µg/mL)	2700 µM (≈ 1540 µg/mL)	62 µM (≈ 35.4 µg/mL)	> 11000 µM	680 µM (≈ 388 µg/mL)	62 µM (≈ 35.4 µg/mL)	2700 µM (≈ 1540 µg/mL)	1400 µM (≈ 799 µg/mL)
CCCCCCCCCCN(CCCCCCCCCC)C(=O)NC(CCC(=O)O)(CCC(=O)O)CCC(=O)O	> 1000 µM	> 11000 µM	11000 µM (≈ 6280 µg/mL)	2700 µM (≈ 1540 µg/mL)	62 µM (≈ 35.4 µg/mL)	680 µM (≈ 388 µg/mL)	11000 µM (≈ 6280 µg/mL)	11000 µM (≈ 6280 µg/mL)	2700 µM (≈ 1540 µg/mL)	> 11000 µM	11000 µM (≈ 6280 µg/mL)
CCCCCCCCN(CCCCCCCC)C(=O)NC(CCC(=O)O)(CCC(=O)O)CCC(=O)O	> 1100 µM	> 12000 µM	1500 µM (≈ 772 µg/mL)	380 µM (≈ 196 µg/mL)	550 µM (≈ 283 µg/mL)	1500 µM (≈ 772 µg/mL)	3000 µM (≈ 1540 µg/mL)	380 µM (≈ 196 µg/mL)	760 µM (≈ 391 µg/mL)	190 µM (≈ 97.8 µg/mL)	3000 µM (≈ 1540 µg/mL)
CCCCCCCCCCCCCCCCCCCCCCNC(=O)NC(CCC(=O)O)(CCC(=O)O)CCC(=O)O	470 µM (≈ 281 µg/mL)	1300 µM (≈ 779 µg/mL)	950 µM (≈ 569 µg/mL)	30 µM (≈ 18 µg/mL)	5200 µM (≈ 3110 µg/mL)	120 µM (≈ 71.9 µg/mL)	> 10000 µM	5200 µM (≈ 3110 µg/mL)	120 µM (≈ 71.9 µg/mL)	2600 µM (≈ 1560 µg/mL)	1300 µM (≈ 779 µg/mL)
CCCCCCCN(CCCCCCC)C(=O)NC(CCC(=O)O)(CCC(=O)O)CCC(=O)O	> 1200 µM	> 13000 µM	6400 µM (≈ 3110 µg/mL)	800 µM (≈ 389 µg/mL)	1200 µM (≈ 584 µg/mL)	3200 µM (≈ 1560 µg/mL)	6400 µM (≈ 3110 µg/mL)	800 µM (≈ 389 µg/mL)	3200 µM (≈ 1560 µg/mL)	1600 µM (≈ 779 µg/mL)	3200 µM (≈ 1560 µg/mL)
